# Reference: ChEMBL document CHEMBL1133510, “Synthesis and evaluation of novel steroidal oxime inhibitors of P450 17 (17 alpha-hydroxylase/C17-20-lyase) and 5 alpha-reductase types 1 and 2” (J Med Chem, 2000)
# Several values for one entry are separate records, joined by “and”; a condition that tells them apart may be missing. Identical values can stand only once.
# Assays:
# [1] = target: T1, 3-oxo-5-alpha-steroid 4-dehydrogenase 1 (Homo sapiens, UniProt P18405); test: Evaluated for the inhibitory activity against human steroid 5-alpha-reductase type I in human DU-145 cell assay at 5 nM of androstenedione; format: cell-based
# T1 sequence (P18405 whole entry): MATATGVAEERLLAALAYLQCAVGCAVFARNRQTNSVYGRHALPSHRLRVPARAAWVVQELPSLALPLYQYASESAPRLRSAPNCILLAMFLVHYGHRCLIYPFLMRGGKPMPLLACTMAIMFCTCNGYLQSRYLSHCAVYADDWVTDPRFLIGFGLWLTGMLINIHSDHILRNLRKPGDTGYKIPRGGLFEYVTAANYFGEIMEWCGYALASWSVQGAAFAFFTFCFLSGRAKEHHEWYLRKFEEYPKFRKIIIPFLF
# Method in brief: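 Whole human DU-145 cells as source of type 1 enzyme, incubated with radiolabeled androstenedione at 5 nM; HPLC separation of product. IC50 = inhibitor concentration giving 50% inhibition; mean of at least two experiments.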
# [2] = target: T1, 3-oxo-5-alpha-steroid 4-dehydrogenase 1; test: Inhibition of Human steroid 5-alpha-reductase type I expressed in HEK293 cells; format: cell-based
# Method in brief: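 Human 5α-reductase type 1 cDNA (plasmid pRcCMV-I) stably transfected into HEK293 cells, clones chosen under G418. 300 000 cells/well attached overnight at 37 °C, then fresh DMEM/10% FCS containing 5 nM [3H]androstenedione plus inhibitor (1% DMSO) for 30 min. Supernatant extracted with ether, product measured by HPLC. IC50 taken as mean of at least three experiments.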
# [3] = target: T2, 3-oxo-5-alpha-steroid 4-dehydrogenase 2 (Homo sapiens, UniProt P31213); test: Inhibition of Human steroid 5-alpha-reductase type II expressed in HEK293 cells; format: cell-based
# T2 sequence (P31213 whole entry): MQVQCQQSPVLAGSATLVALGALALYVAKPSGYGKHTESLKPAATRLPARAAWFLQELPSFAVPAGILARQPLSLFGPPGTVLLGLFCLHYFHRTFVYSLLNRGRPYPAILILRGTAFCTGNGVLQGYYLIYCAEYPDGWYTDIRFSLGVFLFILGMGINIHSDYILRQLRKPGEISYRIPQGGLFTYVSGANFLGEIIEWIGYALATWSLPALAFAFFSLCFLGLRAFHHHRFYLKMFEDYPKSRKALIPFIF
# Method in brief: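 Stably transfected HEK293 clones expressing full-length human type 1 or type 2 cDNA; 300 000 cells per well attached overnight at 37 °C. Fresh DMEM/10% FCS with 5 nM [3H]androstenedione and inhibitor added, final DMSO 1%. Incubated 30 min (type 1) or 13 min (type 2); supernatant ether-extracted and analysed by HPLC. Mean of at least three experiments.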
# [4] = target: T3, Thromboxane-A synthase (Homo sapiens) (UniProt P24557); conditions: 50 uM
# T3 sequence (whole entry): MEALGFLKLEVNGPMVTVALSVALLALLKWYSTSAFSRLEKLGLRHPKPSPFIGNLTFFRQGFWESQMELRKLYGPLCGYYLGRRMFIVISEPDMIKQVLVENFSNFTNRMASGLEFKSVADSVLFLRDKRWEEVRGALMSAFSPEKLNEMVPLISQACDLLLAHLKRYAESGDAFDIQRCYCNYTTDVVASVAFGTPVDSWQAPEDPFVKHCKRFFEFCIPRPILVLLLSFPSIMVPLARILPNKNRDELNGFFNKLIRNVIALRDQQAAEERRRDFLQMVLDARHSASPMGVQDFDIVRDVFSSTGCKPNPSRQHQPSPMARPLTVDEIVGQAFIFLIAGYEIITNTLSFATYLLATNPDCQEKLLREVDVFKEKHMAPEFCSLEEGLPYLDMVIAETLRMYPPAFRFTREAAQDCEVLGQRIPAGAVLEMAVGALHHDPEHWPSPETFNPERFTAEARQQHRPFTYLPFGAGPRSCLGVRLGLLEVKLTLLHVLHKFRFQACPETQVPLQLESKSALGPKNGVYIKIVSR
# [5] = target: T4, Steroid 17-alpha-hydroxylase/17,20 lyase (Rattus norvegicus, UniProt P11715); test: Inhibition of rat Cytochrome P450 17
# T4 sequence (P11715 whole entry): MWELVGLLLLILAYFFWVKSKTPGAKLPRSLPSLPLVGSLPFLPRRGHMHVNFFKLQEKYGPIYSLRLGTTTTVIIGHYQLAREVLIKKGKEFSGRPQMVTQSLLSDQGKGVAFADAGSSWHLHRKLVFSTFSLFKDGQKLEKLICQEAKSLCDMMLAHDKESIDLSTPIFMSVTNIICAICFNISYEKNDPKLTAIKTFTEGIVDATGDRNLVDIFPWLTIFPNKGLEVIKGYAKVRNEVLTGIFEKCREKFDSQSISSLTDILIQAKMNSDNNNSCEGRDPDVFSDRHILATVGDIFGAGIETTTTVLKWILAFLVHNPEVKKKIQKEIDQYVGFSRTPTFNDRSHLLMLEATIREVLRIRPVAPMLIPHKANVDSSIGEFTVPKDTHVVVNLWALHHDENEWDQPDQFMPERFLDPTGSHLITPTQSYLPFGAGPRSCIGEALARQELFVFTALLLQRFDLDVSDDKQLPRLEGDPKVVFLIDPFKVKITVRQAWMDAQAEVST
# Method in brief: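 Microsomes from rat testes with 25 µM progesterone as substrate. Product measured by RP-HPLC with UV detection. IC50 is the mean of at least two experiments.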
# [6] = target: T5, Steroid 17-alpha-hydroxylase/17,20 lyase (Homo sapiens, UniProt P05093); test: Inhibition of human Cytochrome P450 17
# T5 sequence (P05093 whole entry): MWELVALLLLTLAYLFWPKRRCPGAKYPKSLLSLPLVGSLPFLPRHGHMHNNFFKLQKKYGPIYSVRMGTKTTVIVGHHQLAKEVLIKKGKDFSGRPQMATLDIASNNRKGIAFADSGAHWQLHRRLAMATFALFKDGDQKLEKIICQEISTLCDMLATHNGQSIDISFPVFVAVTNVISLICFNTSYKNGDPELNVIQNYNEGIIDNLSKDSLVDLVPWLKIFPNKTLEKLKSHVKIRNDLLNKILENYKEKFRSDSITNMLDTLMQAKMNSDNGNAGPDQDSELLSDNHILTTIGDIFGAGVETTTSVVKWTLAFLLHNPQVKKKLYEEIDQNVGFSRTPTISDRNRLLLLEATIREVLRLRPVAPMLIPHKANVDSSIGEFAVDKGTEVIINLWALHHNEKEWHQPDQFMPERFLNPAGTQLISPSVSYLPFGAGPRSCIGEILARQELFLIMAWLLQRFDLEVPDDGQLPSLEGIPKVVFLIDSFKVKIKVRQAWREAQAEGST
# Method in brief: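 Human testicular microsomes with 25 µM progesterone as substrate. Product quantified by RP-HPLC with UV detection. IC50 is the mean of at least two experiments.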
# Rattus norvegicus [7] = species on record: Rattus norvegicus; test: Percent decrease in plasma testosterone after 2 hr; format: functional
# Method in brief: (§1)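 Adult male Sprague-Dawley rats, 7–8 per group, each received one intraperitoneal dose of 0.019 mmol/kg in olive oil/benzyl alcohol (95:5). Blood was drawn by cardiac puncture under diethyl ether anaesthesia at 2 or 6 h. Plasma testosterone was measured by double-antibody [125I]RIA (detection limit 0.1 ng/mL) and compared with vehicle controls.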
# Rattus norvegicus [8] = species on record: Rattus norvegicus; test: Percent decrease in plasma testosterone after 6 hr; format: functional; method in brief: as §1
# [9] = target: T4, Steroid 17-alpha-hydroxylase/17,20 lyase; test: Evaluated for the inhibitory activity towards Cytochrome P450 17 rat enzyme using testicular microsome at 25 uM of substrate (progesterone); set-up: species or system Testis
# Method in brief: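 Testicular microsomes (human for human enzyme, rat for rat enzyme) incubated with progesterone substrate at 25 µM; product measured by RP-HPLC with UV detection. IC50 = concentration giving 50% inhibition, mean of at least two experiments.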
# [10] = target: T5, Steroid 17-alpha-hydroxylase/17,20 lyase; test: Evaluated for the inhibitory activity towards Cytochrome P450 17 human enzyme using testicular microsome at 25 uM of substrate (progesterone); set-up: species or system Testis
# [11] = target: T2, 3-oxo-5-alpha-steroid 4-dehydrogenase 2; test: Evaluated for the inhibitory activity against human steroid 5-alpha-reductase type 2 from human BPH tissue at 210 nM of testosterone
# Method in brief: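 Enzyme from prostate homogenate of BPH patients, assayed at pH 5.5 with radiolabeled testosterone at 210 nM; product separated by HPLC. IC50 taken as inhibitor concentration giving 50% inhibition; mean of at least two experiments.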
# [12] = target: T5, Steroid 17-alpha-hydroxylase/17,20 lyase; test: Inhibition of Human P450 17 and NADPH-P450 reductase co-expressed in Escherichia coli with 25 uM progesterone
# [13] = target: T3, Thromboxane-A synthase (Homo sapiens); test: Inhibition of thromboxane synthase P450 TXA2 at 50 uM
# Method in brief: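 Thromboxane synthase activity measured in citrated human whole blood; inhibitor tested at 50 µM.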
# [14] = target: T4, Steroid 17-alpha-hydroxylase/17,20 lyase; test: Inhibition of Cytochrome P450 17 from rat testicular microsome at 125 uM progesterone; No inhibition
# [15] = target: T5, Steroid 17-alpha-hydroxylase/17,20 lyase; test: Inhibition of Cytochrome P450 17 of human testicular microsomes at 25 uM progesterone
# Method in brief: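 Enzyme source was human testicular microsomes, with progesterone substrate at 25 µM and product determined by RP-HPLC with UV detection. IC50 is the inhibitor concentration giving 50% inhibition, reported as the mean of at least two experiments.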
# [16] = target: T4, Steroid 17-alpha-hydroxylase/17,20 lyase; test: Inhibition of Cytochrome P450 17 from rat testicular microsome at 25 uM progesterone; No inhibition
# [17] = target: T6, P450 scc (cholesterol side-chain cleavage enzyme, mitochondrial) (Bos taurus, UniProt P00189); test: Inhibition of P450 scc at 25 uM; conditions: cattle
# T6 sequence (P00189 whole entry): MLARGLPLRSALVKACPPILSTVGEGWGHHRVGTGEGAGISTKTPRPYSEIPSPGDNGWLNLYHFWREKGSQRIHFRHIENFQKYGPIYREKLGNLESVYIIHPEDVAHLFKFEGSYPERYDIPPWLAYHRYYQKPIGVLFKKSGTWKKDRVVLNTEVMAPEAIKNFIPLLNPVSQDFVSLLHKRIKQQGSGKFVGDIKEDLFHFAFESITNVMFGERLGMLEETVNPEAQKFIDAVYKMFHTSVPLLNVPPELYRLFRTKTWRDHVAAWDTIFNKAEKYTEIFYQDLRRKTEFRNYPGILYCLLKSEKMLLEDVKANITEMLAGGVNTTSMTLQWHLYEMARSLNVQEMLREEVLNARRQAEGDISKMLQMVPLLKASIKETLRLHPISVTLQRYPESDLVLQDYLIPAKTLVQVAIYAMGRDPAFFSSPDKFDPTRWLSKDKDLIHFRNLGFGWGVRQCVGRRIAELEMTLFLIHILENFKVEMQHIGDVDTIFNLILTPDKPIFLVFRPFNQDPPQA
# Method in brief: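 Bovine adrenal P450 scc preparation; inhibitor tested at 25 µM.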
Compound,IC50 [1] [nM],IC50 [9] [nM],IC50 [10] [nM],IC50 [11],also measured
CC(C)(C)NC(=O)[C@H]1CC[C@H]2[C@@H]3CC[C@H]4NC(=O)C=C[C@]4(C)[C@H]3CC[C@]12C [FINASTERIDE],40,–,–,–,IC50 [2]: 540 nM; IC50 [3]: 60 nM
O=C(O)c1ccc(OCCn2ccnc2)cc1,–,–,–,–,IC50 [4]: 1.1 µM
CC12CCC(O)CC1=CCC1C2CCC2(C)C(c3c[nH]cn3)=CCC12 (stereo not given),–,–,–,–,IC50 [5]: 180 nM; IC50 [6]: 40 nM
CC(=O)N1CCN(c2ccc(OCC3COC(Cn4ccnc4)(c4ccc(Cl)cc4Cl)O3)cc2)CC1 (stereo not given) [KETOCONAZOLE],–,–,–,–,Decrease (Rattus norvegicus [7]): 57%; Decrease (Rattus norvegicus [8]): 44%
C/C(=N/O)[C@H]1CCC2C3CCC4=CC(=O)CCC4(C)C3CCC21C (stereo not given in full),1630,> 125000,> 2500,580 nM and 1170 nM,IC50 [2]: 1770 nM
C/C(=N/O)C1=CCC2C3CCC4=CC(=O)CCC4(C)C3CCC12C (stereo not given),> 10000,> 125000,100,> 10000 nM,–
C[C@]12CC[C@H](O)CC1=CC[C@H]1C3CC/C(=C/C=N\O)[C@@]3(C)CC[C@@H]12 (stereo not given in full),–,520,77,–,IC50 [12]: 230 nM; inhibition [13]: 35%
C/C(=N/O)[C@H]1CC[C@H]2[C@@H]3CC=C4C[C@@H](O)CC[C@]4(C)[C@H]3CC[C@]12C,–,–,–,–,IC50 [14]: Not Active; IC50 [15]: 1650 nM
C/C(=N/O)[C@H]1CCC2C3CC(=O)C4=CC(=O)CCC4(C)C3CCC21C (stereo not given in full),> 10000,–,> 2500,3200 nM,IC50 [16]: Not Active
CC12CCC(O)CC1=CCC1C2CCC2(C)C(C/C=N/O)CCC12 (stereo not given),–,2760,270,–,inhibition at 25 µM [17]: 74%
